Calls of active or inactive are those of the source. The rule behind the calls is not given here.
Experiments:
[1] = (§1) Antagonist activity at GST-tagged human recombinant FXRalphaLBD expressed in Escherichia coli BL21 cells assessed as inhibition of CDCA-induced SRC-1 co-activator association by HTRF assay; format: functional
Summary of the method: (§2)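 HTRF coactivator recruitment: 10 nM GST-human FXRαLBD (residues 238–473, E. coli BL21(DE3)), 0.83 nM anti-GST-Eu cryptate, 100 nM biotin-SRC1 peptide, 41.75 nM SA/XL665. Buffer was 50 mM Hepes pH 7.0, 125 mM KF, 0.125% CHAPS, 0.05% dry milk. Compound alone or with CDCA, 30 min at room temperature. Signal was 1000×(668/620 nm). Primary screen at 40 μM; IC50 as mean ± SE, three experiments.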

BL21 = assay: as §1; format: functional; summary of the method: as §2
[2] = Agonist activity at GST tagged human recombinant FXRalphaLBD expressed in Escherichia coli BL21 cells assessed as SRC-1 co-activator association at 40 uM after 30 mins by HTRF assay; format: functional; summary of the method: as §2
Mus musculus [3] = assay: Reduction of hepatic cholesterol level in cholesterol-fed C57BL/6 mouse at 100 mg/kg, po after 10 days; format: functional; parameters: scale not given: the % may be the effect or the level left
Summary of the method: (§3)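 Male C57BL/6 mice, 8–12 weeks old, were randomized into five groups of nine. Control mice had ground chow; the other groups had chow with 2% cholesterol. Compound (50 or 100 mg/kg) or reference (100 mg/kg) was suspended in 0.5% CMC-Na and given by oral gavage; control and vehicle mice got 0.5% CMC-Na. Serum and hepatic triglyceride and total cholesterol were measured.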

Mus musculus [4] = assay: Reduction of serum triglyceride level in cholesterol-fed C57BL/6 mouse at 50 mg/kg, po after 10 days; format: functional; parameters: scale not given: the % may be the effect or the level left; summary of the method: as §3
[5] = biological target: T1, Bile acid receptor (Homo sapiens) (UniProt Q96RI1); assay: Antagonist activity at human FXR in human HepG2 cells assessed as reduction in triglyceride level after 24 hrs; format: functional, cell-based
T1 sequence (whole entry): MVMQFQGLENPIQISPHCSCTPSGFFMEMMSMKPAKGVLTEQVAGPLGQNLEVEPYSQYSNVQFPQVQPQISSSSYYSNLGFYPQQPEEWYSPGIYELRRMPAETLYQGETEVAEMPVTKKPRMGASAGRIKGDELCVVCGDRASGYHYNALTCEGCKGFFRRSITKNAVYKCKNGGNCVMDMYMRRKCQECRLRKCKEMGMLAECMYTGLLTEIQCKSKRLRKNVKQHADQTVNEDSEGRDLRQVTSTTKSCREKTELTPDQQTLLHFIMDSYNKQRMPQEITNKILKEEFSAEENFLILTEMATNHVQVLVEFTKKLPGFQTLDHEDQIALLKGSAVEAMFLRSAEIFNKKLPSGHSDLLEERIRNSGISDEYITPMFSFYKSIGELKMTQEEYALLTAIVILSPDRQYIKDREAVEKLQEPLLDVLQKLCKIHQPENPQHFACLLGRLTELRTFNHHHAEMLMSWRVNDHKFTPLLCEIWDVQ
Summary of the method: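 HepG2 cells were serum-starved overnight in FBS-free DMEM, then given DMSO or compound for 24 h in serum-free DMEM. Cells were lysed in RIPA buffer, sonicated on ice and centrifuged at 12000 rpm, 4 °C. Triglyceride and total cholesterol in the cleared lysate were measured by kits, with total protein by BCA. At least three experiments.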

[6] = biological target: T1, Bile acid receptor (Homo sapiens); assay: Antagonist activity at human FXR in human HepG2 cells assessed as inhibition of CDCA induced SHP gene expression at 5 to 40 uM after 24 hrs by RT-PCR analysis; format: functional, cell-based
Summary of the method: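 HepG2 cells in 6-well plates were treated with varied concentrations of compound, with or without 100 μM CDCA, for 24 h. Total RNA was taken with TRIzol and cDNA made by reverse transcription. Cyp7A1, SHP, BSEP and SREBP1c mRNA were measured by quantitative RT-PCR and normalized to β-actin. Three independent experiments.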

[7] = biological target: T2, Progesterone receptor (Homo sapiens) (UniProt P06401); assay: Antagonist activity at recombinant PR LBD expressed in HEK293T cells co-expressing GAL4 DBD assessed as inhibition of progesterone-induced transactivation at 20 uM by luciferase reporter gene assay; format: functional, cell-based; conditions: HEK-293T
T2 sequence (whole entry): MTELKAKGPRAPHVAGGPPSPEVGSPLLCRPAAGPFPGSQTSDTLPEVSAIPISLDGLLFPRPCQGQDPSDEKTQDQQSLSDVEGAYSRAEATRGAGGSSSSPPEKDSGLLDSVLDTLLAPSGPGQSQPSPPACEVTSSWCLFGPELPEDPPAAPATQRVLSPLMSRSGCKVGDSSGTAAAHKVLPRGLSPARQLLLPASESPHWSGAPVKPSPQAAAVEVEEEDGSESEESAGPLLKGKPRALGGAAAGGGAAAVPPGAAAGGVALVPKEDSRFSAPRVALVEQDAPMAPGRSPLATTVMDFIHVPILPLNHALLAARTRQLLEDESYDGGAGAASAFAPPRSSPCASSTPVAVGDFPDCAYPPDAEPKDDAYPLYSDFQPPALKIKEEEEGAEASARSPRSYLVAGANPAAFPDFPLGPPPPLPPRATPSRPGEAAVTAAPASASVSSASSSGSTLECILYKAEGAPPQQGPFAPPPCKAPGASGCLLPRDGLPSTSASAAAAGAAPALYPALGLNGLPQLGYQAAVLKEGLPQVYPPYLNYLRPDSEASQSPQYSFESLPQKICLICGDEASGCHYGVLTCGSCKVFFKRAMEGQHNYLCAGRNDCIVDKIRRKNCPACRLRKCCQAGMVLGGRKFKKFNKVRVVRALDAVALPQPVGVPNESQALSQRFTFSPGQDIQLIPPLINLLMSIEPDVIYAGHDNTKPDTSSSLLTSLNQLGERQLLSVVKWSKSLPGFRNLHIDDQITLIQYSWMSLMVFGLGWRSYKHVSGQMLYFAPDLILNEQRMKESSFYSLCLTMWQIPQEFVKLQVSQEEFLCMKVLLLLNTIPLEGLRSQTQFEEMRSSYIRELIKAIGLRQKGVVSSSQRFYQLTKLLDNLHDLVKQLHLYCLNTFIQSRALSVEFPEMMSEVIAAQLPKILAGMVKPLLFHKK
Summary of the method: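 One-hybrid assay in HEK293T cells cotransfected with a Gal4 DBD–NR-LBD fusion (RXRα, LXRα, GR, PR, PPARδ or PPARγ) plus UAS-TK-Luc reporter. Compound was 20 μM, given alone or with agonist: 9cRA 0.1 μM (RXRα), TO901317 0.5 μM (LXRα), dexamethasone 50 nM (GR), progesterone 100 nM (PR), GW1516 10 μM (PPARδ), rosiglitazone 10 μM (PPARγ). Luciferase read-out; three independent experiments.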

IC50 [1]: 8.96 µM | inhibition [5]: Dose-dependent effect | inhibition [6]: Active | inhibition [7]: inactive
Compound: COc1cc(/C=C2\C(=O)N(c3cccc([N+](=O)[O-])c3)N=C2c2ccccc2)ccc1O
inhibition (BL21): Dose-dependent effect | Activity [2]: <5% | Activity (Mus musculus [3]): 47.5% | Activity (Mus musculus [4]): 48.4%

From ChEMBL document CHEMBL2169822, “Discovery and optimization of 1,3,4-trisubstituted-pyrazolone derivatives as novel, potent, and nonsteroidal farnesoid X receptor (FXR) selective antagonists” (J Med Chem, 2012)
